Measured values as given in publication PMC2212161 (The Journal of Experimental Medicine, 1998).
Like-named read-outs stand apart in the source and are kept apart here. Blank lines part the entries; values can stand above or below the substance they belong to.

What was measured:
NuMA [1] = conditions: Fas-stimulated Jurkat cells; cited from earlier work
F22/caspase-7 [2] = assay type: cell-based, human
F20/caspase-3-p20 [3] = assay type: cell-based, human
F17/caspase-3-p17 [4] = assay type: cell-based, human
[5] = system: active caspases in Fas-stimulated Jurkat cells; assay type: cell-based, human; conditions: inhibitor 100 μM, preincubated 1 h; anti-Fas mAb 4 h; Fig. 1 A
pro–caspase-7 = test: Processing of pro–caspase-7 in Fas-stimulated Jurkat cells; assay type: cell-based, human; conditions: inhibitor 100 μM; same blot reprobed with anti–caspase-7 Ab; Fig. 1 B
Summary of the method: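 The affinity-labeling blot from Jurkat cells (inhibitor preincubation 1 h, anti-Fas CH-11 100 ng/ml, 4 h, serum-free RPMI-1640) was reprobed with anti-caspase-7 antibody to follow pro-caspase-7 processing.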

F19/caspase-6 [6] = test: Cell-free caspase activation in Jurkat extracts triggered by caspase-8: F19; assay type: biochemical, human
F22/caspase-7 [7] = test: Cell-free caspase activation in Jurkat extracts triggered by caspase-8: F22; assay type: biochemical, human
F20/caspase-3-p20 [8] = test: Cell-free caspase activation in Jurkat extracts triggered by caspase-8: F20; assay type: biochemical, human; conditions: inhibitor 10 nM added before caspase-8; data not shown
F17/caspase-3-p17 [9] = test: Cell-free caspase activation in Jurkat extracts triggered by caspase-8: F17; assay type: biochemical, human
NuMA [10] = test: Immunoblotting for NuMA cleavage in Fas-stimulated Jurkat cells; assay type: cell-based, human; conditions: Fig. 5 B
Summary of the method: (§1)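 Jurkat cells were preincubated with inhibitor, then Fas-stimulated. Whole-cell extracts were made by boiling pellets 3 min in SDS sample buffer (50 mM Tris-HCl pH 6.8, 15% sucrose, 3% SDS). Gels were 5% SDS-PAGE for NuMA (rabbit polyclonal r240-C) and 10% for PARP (mAb C-2-10) and PAK2 (rabbit anti-ste20-subdomain VI). Proteins were blotted to nitrocellulose and cleavage fragments immunodetected.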

PARP = test: Immunoblotting for PARP cleavage in Fas-stimulated Jurkat cells; assay type: cell-based, human; conditions: Fig. 5 C
Summary of the method: as §1

PAK2 = test: Immunoblotting for PAK2 cleavage in Fas-stimulated Jurkat cells; assay type: cell-based, human; conditions: Fig. 5 D
Summary of the method: as §1

[11] = system: Fas-stimulated Jurkat cells; test: Flow cytometric analysis of DNA fragmentation; assay type: cell-based, human; conditions: anti-Fas mAb 4 h, Fig. 7 B
Summary of the method: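 Jurkat cells were pretreated with inhibitor, then given anti-Fas mAb for 4 h. Cells (10⁶) were fixed in 70% ethanol for 2 h on ice, washed in PBS, and treated with 10 μg/ml RNase A for 30 min at 37°C. They were stained with 50 μg/ml propidium iodide for 30 min on ice in the dark, and PI (log scale) was recorded against forward scatter by flow cytometry.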

[12] = system: Fas-stimulated Jurkat cells; test: Apoptotic body formation; assay type: cell-based, human; conditions: for Appearance of the cell population with the lowest FSC: flow cytometry; for Apoptotic body formation: phase contrast microscopy, Fig. 8
Summary of the method: (§2)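 Jurkat cells were preincubated 1 h at 37°C with inhibitor or 1% DMSO, then stimulated with anti-Fas mAb for 4 h. Cell size was read as forward scatter in flow cytometry, from PhiPhiLux-loaded or PI-stained cells. Reference was the lower FSC border of normally growing cells. Cell shape and apoptotic bodies were viewed by phase contrast microscopy.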

[13] = system: Fas-stimulated Jurkat cells; test: Shrinkage of cytoplasm / cell size; assay type: cell-based, human; conditions: for Fas-induced shrinkage of cells: phase contrast microscopy, Fig. 8; for Shrinkage of cytoplasm / decrease in cell size (FSC): Figs. 3 B and 7 B
Summary of the method: as §2

[14] = system: Fas-stimulated Jurkat cells; test: Mitochondrial PT; assay type: cell-based, human; conditions: Fas stimulation 4 h, Fig. 9 B
Summary of the method: (§3)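 Jurkat cells (5 × 10⁵) were pretreated 1 h with inhibitor, then stimulated with anti-Fas for 4 h. Cells were mesh-filtered and analysed at once by flow cytometry.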

[15] = system: Fas-stimulated Jurkat cells; test: PS externalization; assay type: cell-based, human; conditions: Fas stimulation 4 h, Fig. 9 B; for PS externalization (increase in annexin V binding): inhibitor 100 μM pretreated 1 h
Summary of the method: as §3

[16] = system: KB epidermal carcinoma cells; conditions: inhibitor 50 μM; cited from earlier work
F19/caspase-6 [17] = assay type: cell-based, human; conditions: inhibitor 10–100 μM preincubated before Fas receptor cross-linking; Fig. 2 C
[18] = system: active caspases in Jurkat cytoplasmic extracts; assay type: biochemical, human; conditions: inhibitor 10 μM; Fig. 2 A
[19] = system: caspase activity in Fas-stimulated Jurkat cells; test: Flow cytometric analysis of intracellular caspase activity with PhiPhiLux-G2D2; assay type: cell-based, human; conditions: inhibitor 100 μM alone without Fas stimulation; data not shown
[20] = system: Fas-stimulated Jurkat cells; test: Nuclear morphological changes; assay type: cell-based, human; conditions: inhibitor 100 μM preincubated 1 h 37°C; anti-Fas mAb 4 h; DAPI; Fig. 6
Summary of the method: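 Jurkat cells were preincubated 1 h at 37°C with inhibitor (1, 10 or 100 μM) or 1% DMSO, then stimulated with anti-Fas mAb for 4 h; unstimulated cells were kept 4 h as control. Cells were fixed with 1% glutaraldehyde, stained with 2 μg/ml DAPI, and scored microscopically for chromatin condensation, nuclear shrinkage and fragmentation.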

Caspase-8 = test: Sensitivity of caspase-8 to DMQD-CHO; assay type: biochemical; conditions: data not shown
F19/caspase-6 [21] = conditions: cited from earlier work
F20/caspase-3-p20 [22] = conditions: cited from earlier work
[23] = inhibitor 10 μM, preincubated 1 h, anti-Fas mAb 4 h, Fig. 1 A
[24] = inhibitor 10 nM added before caspase-8, data not shown
[25] = inhibitor 100 μM, flow cytometry
[26] = inhibitor 100 μM pretreated 1 h
[27] = inhibitor 10–100 μM preincubated before Fas receptor cross-linking, Fig. 2 C

Substance: DEVD-CHO
- NuMA cleavage (NuMA [1]): blocked

Substance: acetyl-Val-Ileu-Asp-aldehyde [VEID-CHO]
- Labeling of F22/caspase-7 (F22/caspase-7 [2]; [23]): unaffected
- Labeling of F20/caspase-3-p20 (F20/caspase-3-p20 [3]; [23]): unaffected
- Labeling of F17/caspase-3-p17 (F17/caspase-3-p17 [4]; [23]): Suppression
- Caspase labeling (all) [5]: loss of all caspase labeling
- Processing of pro–caspase-7 (pro–caspase-7): blocked
- Activity of caspase-6 in cell-free activation (F19/caspase-6 [6]; [24]): selectively blocked
- Activation of caspase-7 in cell-free activation (F22/caspase-7 [7]; [24]): minimal effects
- Activation of caspase-3-p20 in cell-free activation (F20/caspase-3-p20 [8]): minimal effects
- Activation of caspase-3-p17 in cell-free activation (F17/caspase-3-p17 [9]; [24]): minimal effects
- Proteolysis yielding the 180-kD NuMA fragments (NuMA [10]; inhibitor 1 μM): not affected
- 180-kD NuMA fragment (NuMA [10]; inhibitor 10 μM): moderate decrease
- Production of the 160-kD NuMA fragment (NuMA [10]; inhibitor 1–10 μM): suppressed
- PARP cleavage (PARP; inhibitor 1 μM): did not affect
- PARP cleavage (PARP; inhibitor 10 μM): Partial blockade
- PARP cleavage (PARP; inhibitor 100 μM): markedly suppressed
- Cleavage of PAK2 (PAK2; inhibitor up to 10 μM): failed to affect
- DNA fragmentation ([11]; inhibitor 100 μM): suppresses both
- DNA fragmentation ([11]; inhibitor up to 10 μM): did not prevent
- Appearance of the cell population with the lowest FSC ([12]; inhibitor 10 μM, Fig. 7 B): had no effect
- Apoptotic body formation ([12]; inhibitor up to 10 μM): did not prevent
- Cell size (FSC) ([13]; inhibitor 10 μM, flow cytometry, Fig. 7 B): had no effect
- Fas-induced shrinkage of cells ([13]; inhibitor 10 μM): Neither 100 μM DMQD-CHO (Fig. 8 h) nor 10 μM VEID-CHO (Fig. 8 d) affected
- Shrinkage of cytoplasm / decrease in cell size (FSC) [13, 25]: markedly suppressed
- Fas-induced shrinkage of cells ([13]; inhibitor 100 μM): completely blocked
- Mitochondrial PT ([14]; inhibitor 10 μM pretreated 1 h): Neither PT nor PS externalization were affected
- Mitochondrial PT [14, 26]: markedly inhibited
- PS externalization ([15]; inhibitor 10 μM pretreated 1 h): Neither PT nor PS externalization were affected
- PS externalization (increase in annexin V binding) [15]: markedly inhibited

Substance: benzyloxycarbonyl-Asp-Glu-Val-Asp(OMe)-fluoromethylketone [zDEVD-FK]
- Fas-induced chromatin condensation and apoptotic body formation [16]: abolished

Substance: benzyloxycarbonyl-Val-Ala-Asp(OMe)-fluoromethylketone [zVAD-fmk]
- NuMA cleavage (NuMA [1]): blocked

- Sensitivity of caspase-8 (Caspase-8): relatively insensitive
Substance: Ac-DMQD-aldehyde [DMQD-CHO]
- Appearance of F19/caspase-6 (F19/caspase-6 [17]): blocked
- Activation of caspase-7 (time course) (F22/caspase-7 [2]; inhibitor 100 μM preincubated 1 h, Fig. 2 D): uninterrupted
- Labeling of F22 (F22/caspase-7 [2]; inhibitor up to 100 μM, Fig. 2 C): persisted
- Labeling of F20/caspase-3-p20 (F20/caspase-3-p20 [3]; [27]): suppressed
- Labeling of F17/caspase-3-p17 (F17/caspase-3-p17 [4]; [27]): suppressed
- Concentration preventing appearance of F19/caspase-6 (F19/caspase-6 [6]; preincubation before addition of caspase-8, Fig. 2 A): 1 to 2 µM
- Labeling of F22/caspase-7 (F22/caspase-7 [7]; inhibitor up to 5 μM, Fig. 2 A): unhindered
- Labeling of F17/caspase-3-p17 (F17/caspase-3-p17 [9]; inhibitor 1–2 μM, Jurkat extract preincubated, caspase-8, 4 h 37°C, Fig. 2 A): suppressed
- Caspase labeling (all) [18]: loss of all labeling
- Increase in PhiPhiLux-G2D2 fluorescence or cell shrinkage [19]: did not induce
- Generation of the 160-kD NuMA fragment (NuMA [10]; inhibitor 100 μM): blocked
- Generation of the 180-kD NuMA fragment (NuMA [10]; inhibitor 100 μM): blocked
- PARP cleavage (PARP; inhibitor 100 μM): only weakly inhibited
- Cleavage of PAK2 (PAK2; inhibitor 100 μM): suppressed
- Nuclear morphological changes [20]: completely blocked
- DNA fragmentation ([11]; inhibitor 100 μM): completely inhibited
- Appearance of the cell population with the lowest FSC ([12]; inhibitor 100 μM, Figs. 3 B and 7 B): suppressed
- Apoptotic body formation ([12]; inhibitor 100 μM): formed no apoptotic bodies
- Shrinkage of cytoplasm / decrease in cell size (FSC) [13, 25]: proceeded to a significant degree
- Fas-induced shrinkage of cells ([13]; inhibitor 100 μM): Neither 100 μM DMQD-CHO (Fig. 8 h) nor 10 μM VEID-CHO (Fig. 8 d) affected
- Mitochondrial PT [14, 26]: not affected
- PS externalization (increase in annexin V binding) [15]: suppressed
- Concentration required to block activity of caspase-6 relative to caspase-7 (F19/caspase-6 [21]; higher for caspase-6): ~10 fold
- Activity of F19/caspase-6 (F19/caspase-6 [21]; inhibitor even at 100 μM): insensitive
- Concentrations previously shown to block the activity of F20/caspase-3-p20 (F20/caspase-3-p20 [22]): 1 to 2 µM
